In PubChem BioAssay AID2520 (Sanford-Burnham Center for Chemical Genomics, 2010):
The whole screen tested about 330,000 compounds, of which about 350 (0.11%) were called active. This is one part of a sample in which actives are shown more often than they occur. Unmarked numbers belong to inactive results.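 How the source made its calls: active means activation more than six SD over the plate average, tested at 20 µM; inactive means the rest.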

molecular target: Apelin receptor (Homo sapiens) (UniProt P35414); assay: agonists of human apelin receptor APJ, primary screen, CHO-K1 cells, PathHunter beta-arrestin, luminescence (AID 2520); details: at 20 µM, hits give high values, 0% DMSO wells, 100% apelin
Sequence (P35414 whole entry, looked up): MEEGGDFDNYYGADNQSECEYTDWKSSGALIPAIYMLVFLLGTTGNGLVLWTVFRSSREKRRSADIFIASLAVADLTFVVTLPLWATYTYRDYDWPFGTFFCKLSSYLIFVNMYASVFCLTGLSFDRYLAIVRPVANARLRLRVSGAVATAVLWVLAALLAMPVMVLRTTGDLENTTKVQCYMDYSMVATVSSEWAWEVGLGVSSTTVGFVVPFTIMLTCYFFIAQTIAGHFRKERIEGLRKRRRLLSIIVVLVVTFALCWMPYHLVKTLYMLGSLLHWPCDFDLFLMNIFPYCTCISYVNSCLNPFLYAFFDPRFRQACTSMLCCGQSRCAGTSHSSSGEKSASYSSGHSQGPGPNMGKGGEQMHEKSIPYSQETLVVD
Summary of the method: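 Incubation: overnight seeding, 90 min compound at 25 °C, 1 h detection; test system: PathHunter CHO-K1 APJ (AGTRL-1) beta-arrestin reporter cells; amount: 1000 cells/well; doses: one dose, 20 µM compound, 1% DMSO; measured by: beta-gal luminescence; measure: agonist-driven arrestin binding to APJ; benchmarks: negative DMSO alone, positive Apelin-13 at 10 nM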

First: CCCCc1cc(=O)oc2c(C)c(OCC(=O)N3CCC(C(N)=O)CC3)ccc12
Second: CCN1CCN(C(=O)CCN2C(=O)c3ccccc3C2=O)CC1
The activation of the first is lower: -4.2% for the first, -1.85% for the second.

Compared with `CCOc1ccc(/C=C/C(=O)N(CC)CC(=O)NCc2cccs2)cc1OC`, `Cc1ccnc(NC(=O)CCC(=O)N(CC(=O)NCCc2ccccc2)Cc2cccs2)c1` is lower in activation: 8.54% for the first, -3.93% for the second.

Going from `Cc1nnc(SCC(=O)NC(=O)NC2CCCC2)n1N` to `COC(=O)c1ccc(NC(=O)CSc2nnc(C3CC3)n2C)cc1`, the activation rises from -4.56% to -3.11%.

Going from `COc1ccc2c(c1)N(C)/C(=C1/SC(=S)N(NC(C)=O)C1=O)S2` to `COc1cccc2c(O)cc(=O)n(C)c12`, the activation falls from -1.51% to -2.86%.

First: O=C1NC(c2ccccc2)=NC1(Nc1ccccn1)C(F)(F)F (stereo unspecified)
Second: O=C(OCCN1C(=O)c2ccccc2C1=O)Oc1ccccc1
The activation of the first is higher: 1.8% for the first, -1.77% for the second.

First: Cc1ccsc1C(=O)OCC(=O)Nc1cccc(F)c1
Second: N#Cc1cccc(NC(=O)COC(=O)c2ccccc2C(=O)c2ccc(Cl)c([N+](=O)[O-])c2)c1
The activation of the first is lower: -4.87% for the first, -0.51% for the second.

Going from `COc1ccc(-n2c(=O)[nH]c3cc(C(=O)NCCc4ccc(OC)c(OC)c4)ccc3c2=O)c(OC)c1` to `O=Cc1c(NCCc2cccc(F)c2)c2ccccc2[nH]c1=O`, the activation falls from -2.2% to -3.46%.

Compared with `O=C(NC1CCCC1)C(NS(=O)(=O)c1ccc(Br)s1)c1ccccc1` (stereo unspecified), `COc1ccc(C)cc1N(CC(=O)NC(C)c1ccccc1)S(C)(=O)=O` (stereo unspecified) is lower in activation: 1.83% for the first, -1.79% for the second.

Going from `Cc1ccc2c(c1)NCC(C(=O)NC1CCC(C)CC1)O2` (stereo unspecified) to `COC(=O)c1ccc(C)c(NC(=O)C2CC(=O)N(C3CCCC(C)C3C)C2)c1` (stereo unspecified), the activation falls from -1.38% to -2.02%.

Compared with `N#CC1=C(N)N(c2ccc(F)cc2)C(=O)C1`, `CCOC(=O)CSc1nnc(NC(=O)C2CC(=O)N(c3ccc(F)cc3)C2)s1` (stereo unspecified) is lower in activation: -4.08% for the first, -4.52% for the second.

Compared with `CC(=O)Nc1ccc(NC(=O)C(C)n2c3ccccc3c3nc(=O)cc(C)n32)cc1` (stereo unspecified), `Cc1ccc(C)c(NC(=O)NNC(=O)c2ccc3ccccc3c2O)c1` is higher in activation: -3.18% for the first, 10% for the second.

Going from `CCOC(=O)C1=C(CC)OC(N)=C(C#N)C1c1ccc(F)cc1F` (stereo unspecified) to `COc1ccc(C)cc1NC(=O)CSc1nnc(CC(=O)Nc2ccccc2F)n1C`, the activation rises from -3.78% to -3.35%.

First: Cc1cccc(NC(=O)c2sc3nc(N4CCOCC4)c4c(c3c2N)CCCC4)c1
Second: Cc1nc(N2CCOCC2)nc2c1CCCC2
The activation of the first is lower: -11.8% for the first, 0.237% for the second.

First: Cc1cc(NS(=O)(=O)c2ccc(NC(=O)c3cccnc3)cc2)nc(C)n1
Second: Cc1ccnc(NS(=O)(=O)c2ccc(NC(=O)c3ccc(S(=O)(=O)N(C)C)cc3)cc2)n1
The activation of the first is higher: 1.41% for the first, -2.66% for the second.

Going from `CC(=O)NC(=S)Nc1ccc(NC(=O)c2cccnc2)cc1` to `CC(=O)c1ccccc1OCc1ccc(C(=O)c2ccccc2)cc1`, the activation falls from 3.75% to -3.74%.

First: C=CCOc1ccccc1NC(=O)CN1C(=O)CNC1=O
Second: CC1(c2ccccc2)NC(=O)N(CC(=O)Nc2cc(Cl)ccc2N2CCOCC2)C1=O (stereo unspecified)
The activation of the first is higher: -2.49% for the first, -3.1% for the second.

Compared with `NS(=O)(=O)c1ccc(CCNC(=O)COC(=O)COc2cccc(C(F)(F)F)c2)cc1`, `O=C(COc1ccc(Cl)cc1)NCCSc1ccccc1` is higher in activation: -3.07% for the first, -1.87% for the second.

First: COc1cc2c(cc1OC)C(=O)NCC(C)(C)O2
Second: CCCCn1nnnc1NCc1cc(OC)c(OC)c(OC)c1
The activation of the first is higher: -0.328% for the first, -4.13% for the second.

Going from `CN(CCc1ccccn1)C(=O)c1ccc(OC2CCN(Cc3ccccn3)CC2)cc1` to `CN(CCC1CCOCC1)Cc1cn[nH]c1-c1ccc(-c2ccccc2)cc1`, the activation rises from -8.78% to -3.69%.

First: CC(C)=CCCC(C)CN1CCC(n2nccc2NC(=O)c2ccccc2)CC1 (stereo unspecified)
Second: CC(=O)c1ccc(OCC(O)CN2CCN(S(=O)(=O)c3cccc(Br)c3)CC2)cc1 (stereo unspecified)
The activation of the first is higher: 1.47% for the first, -1.5% for the second.

Compared with `CCCn1c(=S)[nH]c2ccc(C(F)(F)F)cc21`, `CCCS(=O)(=O)N1CCN=C1SCc1cccc(F)c1` is higher in activation: 0.385% for the first, 2.13% for the second.

First: O=C(Nc1cccc([N+](=O)[O-])c1)N1CCc2ccccc2C1
Second: CN(c1ccccc1)S(=O)(=O)c1ccc(Cl)c(C(=O)OCC(=O)N2CCOCC2)c1
The activation of the first is higher: -0.709% for the first, -4.02% for the second.

Going from `Cc1ccc(O/C=C2\OC(=O)c3ccccc32)cc1` to `Cc1ccc(S(=O)(=O)NCc2nc3ccccc3c(=O)n2N)cc1`, the activation rises from -1.88% to -0.607%.

Going from `O=C(OCC(=O)c1cccs1)c1ccc([N+](=O)[O-])o1` to `CCc1ccccc1NC(=O)CN(C)C(=O)COc1ccc(C)nc1[N+](=O)[O-]`, the activation falls from 3.99% to -1.82%.

Going from `COC(=O)Cc1cnc(NC(=O)CSc2nc(C(C)C)cc(=O)[nH]2)s1` to `Cc1ccc(C(=O)C(C)OC(=O)Cc2n[nH]c(=O)c3ccccc23)cc1C` (stereo unspecified), the activation rises from -1.9% to 6.72%.

First: O=C1NC(=Nc2ccc(Cl)cc2)SC1Cc1cccc(Cl)c1Cl (stereo unspecified)
Second: COc1ccc(N(CCC#N)S(=O)(=O)c2ccc(Cl)cc2)cc1
The activation of the first is higher: -3.58% for the first, -5.53% for the second.

Going from `CCc1ccc2c(c1)cc(CN(C(=S)Nc1ccccc1Cl)C1CC1)c1nnnn12` to `CCc1ccc(CN(C)C(=O)CCc2nnc(-c3ccc(-c4ccccc4)cc3)o2)nc1`, the activation falls from 4.19% to -3.94%.

Going from `Cc1cccc2cc(CN(Cc3cccs3)C(=S)NCc3ccco3)c(=O)[nH]c12` to `COCCCNC(=S)N(CCN(C)C)Cc1cc2cc3c(cc2[nH]c1=O)OCCO3`, the activation falls from -1.92% to -4.21%.

Going from `O=C1C=CC(=O)N1c1ccc(N2CCCCC2)cc1` to `COc1ccc(N2CCN(C(=O)c3ccccc3NC(=O)C3=C(C)OCCS3)CC2)cc1`, the activation rises from -5.18% to -4.76%.

First: Cc1c(CCC(=O)O)c(=O)oc2cc3occ(-c4ccccc4)c3cc12
Second: CC1CN(C(=O)c2ccc3c(c2)OCO3)OC(c2ccccc2)O1 (stereo unspecified)
The activation of the first is higher: -2.13% for the first, -2.94% for the second.

First: CCn1c(-c2cccnc2Cl)nc2cc(C)c(C)cc21
Second: CSc1ncc(C(=O)Nc2ccc(C)cc2C)c(C)n1
The activation of the first is lower: -1.12% for the first, -0.333% for the second.

First: COCC(=O)Nc1cc(C(=O)OC)cc(C(=O)OC)c1
Second: C=CCOc1ccc(C2/C(=C(\O)c3c(C)[nH]c(C(=O)OC)c3C)C(=O)C(=O)N2CCN(C)C)cc1 (stereo unspecified)
The activation of the first is lower: -0.719% for the first, -0.14% for the second.

Going from `CCOC(CNC(=O)C(=O)NCC(c1ccco1)N1CCN(c2ccc(OC)cc2)CC1)OCC` (stereo unspecified) to `CCCc1nc(N2CCN(C)CC2)c2sc(=S)n(-c3ccccc3)c2n1`, the activation rises from -4.81% to -2.45%.

Going from `COCn1c(C(O)c2ccccc2)cc2ccccc21` (stereo unspecified) to `Fc1ccc(CNCc2ccc(Br)cc2)cc1`, the activation rises from -2.04% to -1.03%.

Going from `COc1ccc(S(=O)(=O)Nc2ccc(F)cc2)c(C)c1C` to `CC1CCN(C(=O)c2ccc(S(=O)(=O)Cc3cc(F)ccc3F)c([N+](=O)[O-])c2)CC1`, the activation rises from -0.449% to 1.51%.

Going from `CCCCN(CC)C(=O)CN(C)S(=O)(=O)c1cccc2nsnc12` to `CCCCNC(=O)c1ccccc1NC(=O)C1=C(C)OCCS1`, the activation rises from -2.83% to 0.515%.

Compared with `CC(C)(C)C1CCC(=NNC(=O)c2ccc(Br)o2)CC1` (stereo unspecified), `O=C(N/N=C\C1CC=CCC1)c1ccc(Br)o1` (stereo unspecified) is higher in activation: -3.06% for the first, 8.95% for the second.

Going from `O=C(COC(=O)C12CC3CC(CC(O)(C3)C1)C2)NC12CC3CC(CC(C3)C1)C2` to `CCN1CCN(C(C(=O)NC2CCCC2)c2cc3c(cc2[N+](=O)[O-])OCO3)CC1` (stereo unspecified), the activation rises from -1.34% to 9.21%.

First: O=[N+]([O-])c1cc(Cl)cc(/C=N/NC(=S)Nc2cc(S(=O)(=O)N3CCOCC3)ccc2Cl)c1O
Second: CC(=O)N1c2ccc(S(=O)(=O)N3CCCC(C(=O)Nc4cccc(Cl)c4)C3)cc2CC1C (stereo unspecified)
The activation of the first is lower: -5.98% for the first, -0.333% for the second.

First: Cc1ccc(NS(=O)(=O)c2c(C)[nH]c(C)c2C(=O)N2CCCCC2)c(C)c1
Second: CC(C(=O)Nc1ccc(F)c(F)c1F)N1CCCCCC1 (stereo unspecified)
The activation of the first is higher: -0.00146% for the first, -3.77% for the second.

First: CC(=O)N1CCCc2cc(S(=O)(=O)N3CCCC(C(=O)NCc4ccc(Cl)cc4)C3)ccc21 (stereo unspecified)
Second: Cc1ccccc1NC(=O)CSc1nc2ccc(Nc3nc(N4CCOCC4)nc(N4CCOCC4)n3)cc2s1
The activation of the first is lower: -0.0955% for the first, 8.35% for the second.

For `O=S(=O)(/C=C/c1ccccc1)N1CCNCC1`, the activation was -1.77%.

`Nc1nc(-c2sc3nc4c(cc3c2N)CCCC4)nc(N2CCOCC2)n1` was tested, and the activation was 12.3% (active).
In the case of `Cc1ccc2nc(-c3ccc(NC(=O)c4cccnc4)cc3)oc2c1`, the activation is reported as 14.6% (active).
`Cc1cc(C)c2[nH]c(=O)c(CN(Cc3ccccc3)C(=S)NCCCN(C)C)cc2c1` was tested, and the activation was 20.2% (active).
For `CCCCCCc1cc2cc(-c3nnc(-c4ccccc4)o3)c(=O)oc2cc1O`, the activation was 30.8% (active).
With `CCC(C)(C)C1CCC(=NNC(=O)c2ccc(Br)o2)CC1` (stereo unspecified) the activation was 19.8% (active).
In the case of `CC(=O)N1CCCc2cc(S(=O)(=O)N3CCCC(C(=O)N4CCN(c5cccc(Cl)c5)CC4)C3)ccc21` (stereo unspecified), the activation is reported as 19.6% (active).
For `COc1cc(NC(=O)C2=C(C)OCCS2)c(Cl)cc1C(=O)NCCN1CCN(C)CC1`, the activation was 18.9% (active).
For `O=C(CSc1nc(Nc2ccccc2)nc(N2CCOCC2)n1)Nc1cc(Cl)ccc1O`, the activation was 40.8% (active).
